# MC4R antag cAMP: antagonists of human melanocortin 4 receptor (MC4R); hit rate 0.48% among 360,000; AID 540295; P32245; inhibition, % at 6.5 µM; MC4R-expressing cells, MTII-stimulated cAMP, LANCE TR-FRET;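 active = inhibition above its plate's cutoff, the mean of tested wells on that plate plus 3 SD, cut at about 29% in these data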;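 also: 0% = Melanotan II alone and 100% = Melanotan II plus saturating MCL0020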
#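 Assay system: human MC4R-expressing U2OS cells; reagent: Melanotan II stimulation of cells; dosing: 6.5 µM single dose; timing: compound 30 min, challenge 1 h, detection 1 h; signal: TR-FRET cAMP assay; replicates: one well per compound, no replicates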
# EBI2 block: EBI2 (human) antagonism. P32249. EBI2 beta-arrestin recruitment, luminescence, 7a,25-OHC stimulated. inhibition, % at 5 µM. hit rate 0.81% among 360,000. AID 651636; in the data active = inhibition above about 38%;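 also: enzyme fragment complementation signal reports receptor beta-arrestin coupling in cells; 0% = agonist plus DMSO wells and 100% = wells without agonist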
# Target sequence (P32249 whole entry, looked up, the tested form may be a part): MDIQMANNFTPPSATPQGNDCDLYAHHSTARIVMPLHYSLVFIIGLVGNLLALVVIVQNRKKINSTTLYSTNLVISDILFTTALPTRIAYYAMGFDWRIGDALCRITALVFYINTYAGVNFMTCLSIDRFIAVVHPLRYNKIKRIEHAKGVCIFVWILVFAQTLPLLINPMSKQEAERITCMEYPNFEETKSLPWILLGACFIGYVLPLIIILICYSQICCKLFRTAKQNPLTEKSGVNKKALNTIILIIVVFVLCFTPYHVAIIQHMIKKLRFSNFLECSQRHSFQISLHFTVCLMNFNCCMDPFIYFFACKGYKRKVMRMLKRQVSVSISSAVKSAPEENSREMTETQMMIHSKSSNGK
# Granule exo inh: blocks lytic granule exocytosis. TALL-104 LAMP-1 surface exposure, flow cytometry; cells stimulated with thapsigargin and PMA. inhibition, % at 10 µM. hit rate 0.66% among 360,000;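 active = inhibition above about 55%, limit read from the data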
# MC4R ag barr: agonists of human melanocortin 4 receptor (MC4R) beta-arrestin. P32245. U2OS MC4R beta-arrestin complementation, luminescence; percent of melanotan II response, DMSO zero. activation, % at 8.9 µM. hit rate 0.98% among 360,000. AID 540308;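 active = activation above a per-plate cutoff, the mean activation of sample wells on that plate plus 3 SD, cut at about 8% in these data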
# Myeloid diff MLP: compounds promoting myeloid differentiation; ER-HoxA9 myeloid progenitors, lysozyme-GFP differentiation, flow cytometry; calls only at 10 µM; hit rate 1% among 360,000; AID 624256;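 active = normalized GFP-positive differentiation at or above the plate's own cutoff, the solvent-only control mean plus 3 SD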;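 also: cells exposed to compound for four days before flow analysis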
# EBI2 antag conf: confirmation of human EBI2 receptor antagonists | shares compounds with EBI2 block | EBI2 beta-arrestin luminescence, 7a,25-OHC antagonism | inhibition, % at 5 µM | hit rate 29% among 2,400 | AID 651997;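 active = inhibition of at least 50%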
# EBI2 agonist: activates EBI2, counter-screen for EBI2 antagonists. shares compounds with EBI2 block. EBI2-expressing cells, agonist mode, luminescence, 60 min; 0% vehicle, 100% 7α,25-dihydroxycholesterol control. activation, % at 5 µM. 2,400 tested, under 10 active;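 active = activation of at least 50%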
# bGal cs: inhibits E. coli beta-galactosidase, counter-screen for EBI2 antagonists | shares compounds with EBI2 block | purified beta-galactosidase, luminescent Galacton Star, 15 min | inhibition, % at 5 µM | hit rate 1% among 2,400 | AID 652176;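 active = replicate-average signal at least 3 plate SD below neutral wells, shown as high inhibition, flagging enzyme-inhibiting false positives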;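 also: 0% = DMSO wells with enzyme and 100% = wells lacking enzyme; higher means stronger loss of beta-gal luminescence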
# Numbers without * were called inactive; i = inactive; . = no result shown; + = active, no number. The list is not random: actives were taken first. Their share in the collection is about 3.7%.
SMILES,MC4R antag cAMP,EBI2 block,Granule exo inh,MC4R ag barr,Myeloid diff MLP,EBI2 antag conf,EBI2 agonist,bGal cs
CCOc1ccc(NC(=O)CSc2n[nH]c(N)n2)c([N+](=O)[O-])c1,-3,-10,0,1,i,.,.,.
Cc1ccc(/C=C/C(=O)N2CCN(S(=O)(=O)/C=C/c3ccccc3)CC2)o1,5,67*,4,0,i,38,1,5
O/N=C/c1cccc[n+]1CCCCCC[n+]1ccccc1/C=N/O,-3,-11,-4,-1,i,.,.,.
CCOC(=O)C1(Cc2ccccc2)CCCN(CCO)C1 (stereo not given),7,1,54,-3,i,.,.,.
CN(C)S(=O)(=O)c1ccc2c(c1)C(=O)c1cc(S(=O)(=O)N(C)C)ccc1CC2,-5,12,4,1,i,.,.,.
CCOC(=O)C1CCN(C(=O)CSc2ccc(Cl)cc2)CC1,-1,77*,3,-2,i,47,3,7
Cc1ccccc1S(=O)(=O)N1CCN(c2ccc3c(c2)C2CC3CCN2C(=O)OCc2ccccc2)CC1 (stereo not given),.,26,0,.,i,.,.,.
COc1ccc([C@H]2C[C@@H](O)[C@H](n3cc(C4CC4)nn3)CN2C(=O)C2CCCCC2)cc1,5,-10,1,0,i,.,.,.
C[C@@H]1CC[C@]2(C(=O)O[C@@H]3O[C@H](CO)[C@@H](O)[C@H](O)[C@H]3O)CC[C@]3(C)C(=CCC4[C@@]5(C)CC[C@H](O[C@@H]6OC[C@H](O)[C@H](O[C@@H]7O[C@H](CO)[C@@H](O)[C@H](O)[C@H]7O)[C@H]6O)C(C)(C)C5CC[C@]43C)C2[C@]1(C)O (stereo not given in full),-1,1,1,-1,i,.,.,.
CCn1c(SCC(=O)NNC(=O)c2ccc(OC)cc2)nnc1-c1ccco1,3,70*,-1,4,i,50,2,5
O=C1N=C(N2CCCCC2)S/C1=C\c1ccc(Br)cc1,7,87*,-1,0,i,58*,0,-15
NC(=O)N/N=C/c1ccc(-c2ccc([N+](=O)[O-])cc2)o1,-25,41,-1,-1,i,.,.,.
COc1ccc(-c2cnc3c(NC(C)=O)cc(-c4cccc(NS(C)(=O)=O)c4)cn23)cc1OC,2,5,-5,3,i,.,.,.
COc1ccc(OC)c(-c2csc(NC(=O)c3ccc(OCC4CCCO4)cc3)n2)c1 (stereo not given),10,1,-3,-1,i,.,.,.
S=C(NCCc1ccccc1)N1CCN(C(c2ccccc2)c2ccccc2)CC1,11,54*,-1,0,i,24,1,3
O=C(NCc1ccccc1Cl)c1ccc2nc([C@@H]3O[C@H](CO)[C@@H](O)[C@H]3O)[nH]c2c1,-1,-6,4,-2,i,.,.,.
O=C(/C=C/c1ccc(Cl)cc1)NCCc1ccccc1,11,54*,2,0,i,25,-1,-9
COC1C=CC(CNC(=O)c2cc3c(=O)n4cccc(C)c4nc3n2C)(OC)O1 (stereo not given),11,49*,-10,1,i,-8,2,6
Cc1nc(N2CCCCC2)c2c(C)c(C(=O)Nc3cccc(C(F)(F)F)c3)sc2n1,11,53*,9,5,i,25,2,6
Cc1ccc(OCC(=O)NNC(=O)CSc2nnc(-c3ccc(C)cc3)n2C)cc1,0,75*,-1,-2,i,40,-1,3
OC(CC1CC12c1ccccc1-c1ncccc12)(c1ccccc1)c1ccccc1 (stereo not given),18,47*,21,-1,i,39,0,4
O=C1CC(Nc2ccc3ccccc3c2)C(=O)N1Cc1ccccc1 (stereo not given),6,63*,5,-2,i,24,0,5
Cc1oc(C)c2c(=O)ccc3c(c12)OC(N)=C(C#N)C3c1ccccc1 (stereo not given),22,6,0,-1,i,.,.,.
CCOC(=O)C1CCN(CC(=O)Nc2cc(C)nn2-c2nc3ccccc3s2)CC1,4,55*,-3,-1,i,22,1,-9
O=C(O)/C=C/c1ccc(S(=O)(=O)Nc2ccc(C(=O)NCC(=O)O)cc2)cc1,8,1,-2,0,i,.,.,.

# Source: PubChem BioAssay (several laboratories)
